Results published in ChEMBL document CHEMBL4402570, “Discovery and Optimization of Novel Pyrazolopyrimidines as Potent and Orally Bioavailable Allosteric HIV-1 Integrase Inhibitors” (J Med Chem, 2020).

How the values were obtained:
[1] = tested on: Human immunodeficiency virus 1; test: Antiviral activity against HIV1 NL4-3 infected in human MT2 cells measured after 3 to 4 days by luciferase reporter gene assay; format: functional, organism-based; conditions: Human immunodeficiency virus 1, NL4-3, MT2
[2] = Cytotoxicity against human MT2 cells measured after 4 days by XTT assay; format: cell-based
Summary of the method: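 MT-2 cell viability measured by XTT after 4 days of compound exposure, run in parallel with the antiviral assay; CC50 from n ≥ 2 determinations.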

[3] = Permeability of the compound in pH 7.4 buffer at 100 uM measured after 4 hrs by sandwich-PAMPA; format: ADME; conditions: read-out: permeability
Summary of the method: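 Parallel artificial membrane permeability: compound at 100 μM in donor buffer pH 7.4, permeating to acceptor through artificial membrane over 4 h; donor, acceptor and t0 solutions read by UV plate reader; triplicate.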

[4] = Stability of the compound in human liver microsomes assessed as parent compound remaining at 0.5 uM measured after 10 mins in presence of NADPH by LC-MS/MS analysis; format: ADME, Microsome; conditions: read-out: Stability
Summary of the method: (§1)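 CYP-mediated turnover: 0.5 μM compound with human or rat liver microsomes (1 mg/mL) in 100 mM sodium phosphate pH 7.4, 6.6 mM MgCl2, 37 °C; started with NADPH, DMSO 0.014%. Samples quenched at 0 and 10 min; parent remaining by LC-MS/MS; duplicate.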

[5] = Stability of the compound in rat liver microsomes assessed as parent compound remaining at 0.5 uM measured after 10 mins in presence of NADPH by LC-MS/MS analysis; format: ADME, Microsome; conditions: read-out: Stability; summary of the method: as §1
[6] = Therapeutic index, ratio of CC50 for human MT2 cells to EC50 for HIV1 NL4-3 infected in human MT2 cells; format: toxicity, cell-based; conditions: read-out: Ratio CC50/EC50
[7] = tested on: Human immunodeficiency virus 1; test: Antiviral activity against HIV1 NL4-3 infected in human MT2 cells measured after 3 to 4 days in presence of human serum albumin by luciferase reporter gene assay; format: functional, organism-based; conditions: Human immunodeficiency virus 1, NL4-3, MT2
[8] = tested on: Human immunodeficiency virus 1; test: Selectivity ratio of EC50 for HIV1 NL4-3 infected in human MT2 cells in presence of human serum albumin to EC50 for HIV1 NL4-3 infected in human MT2 cells in absence of human serum albumin; format: functional
[9] = Cmax in Sprague-Dawley rat at 1 mg/kg, iv infusion for 10 mins or 5 mg/kg, po administered via gavage by LC-MS/MS analysis; format: ADME, organism-based; conditions: in vivo
Summary of the method: (§2)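 Rats given iv via implanted venous cannula as 10 min infusion, or oral gavage after overnight fast; vehicle 10% dimethylacetamide/90% PEG400 for both routes. Plasma from venous-port blood, treated with CH3CN containing internal standard, analysed by LC-MS/MS; oral plasma levels followed 24 h after 5 mg/kg. Parameters by noncompartmental analysis of concentration-time data.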

[10] = Tmax in Sprague-Dawley rat at 1 mg/kg, iv infusion for 10 mins or 5 mg/kg, po administered via gavage by LC-MS/MS analysis; format: ADME, organism-based; conditions: in vivo; summary of the method: as §2
[11] = AUC (0 to 24 hrs) in Sprague-Dawley rat at 1 mg/kg, iv infusion for 10 mins or 5 mg/kg, po administered via gavage by LC-MS/MS analysis; format: ADME, organism-based; conditions: in vivo; summary of the method: as §2
[12] = Half life in Sprague-Dawley rat at 1 mg/kg, iv infusion for 10 mins or 5 mg/kg, po administered via gavage by LC-MS/MS analysis; format: ADME, organism-based; conditions: in vivo; summary of the method: as §2
[13] = Clearance in Sprague-Dawley rat at 1 mg/kg, iv infusion for 10 mins or 5 mg/kg, po administered via gavage by LC-MS/MS analysis; format: ADME, organism-based; conditions: in vivo; summary of the method: as §2
[14] = Volume of distribution at steady state in Sprague-Dawley rat at 1 mg/kg, iv infusion for 10 mins or 5 mg/kg, po administered via gavage by LC-MS/MS analysis; format: ADME, organism-based; conditions: in vivo, read-out: Vdss; summary of the method: as §2
[15] = Oral bioavailability in Sprague-Dawley rat at 5 mg/kg administered via gavage by LC-MS/MS analysis; format: ADME, organism-based; conditions: in vivo; summary of the method: as §2

Which results are given for `Cc1nc2cc(-c3cccc(-c4ccccc4F)c3)nn2c(-c2cc(F)c3c(c2C)CCCO3)c1[C@H](OC(C)(C)C)C(=O)O`?
EC50 [1]: 3 nM; CC50 at 96 h [2]: 19100 nM; Papp at 4 h, 100 µM [3]: 60.8 ×10⁻⁶ cm/s; remaining at 10 min, 0.5 µM [4]: 100%; remaining at 10 min, 0.5 µM [5]: 89%; selectivity ratio [6]: 6360; EC50 [7]: 19 nM; Ratio EC50 [8]: 6; Cmax [9]: 803 nM; Tmax [10]: 2.7 h; AUC(0-t) [11]: 4.73 µM·h; half-life [12]: 2 h; clearance [13]: 13 mL/min/kg; Vd [14]: 0.7 L/kg; bioavailability [15]: 44%
